For 2 compounds, inhibition results are on record in ChEMBL document CHEMBL5712898, “H3K27me1 is essential for MMP-9-dependent H3N-terminal tail proteolysis during osteoclastogenesis” (Epigenetics Chromatin, 2018).

Test [1] has as its system Osteoclast. Nature of the test: Inhibition of EZH1/2 in M-CSF/RANKL-induced OCP cells (unknown origin) assessed as reduction in H3K27me2 level at 2 uM cultured for 0, 1, 3, and 5 days with RANKL by Western blot analysis. As to conditions: Homo sapiens, time 5.0 day. (In general: In western blotting, separated proteins are transferred to a membrane and probed.)
Test [2] has as its system Osteoclast. Description: Inhibition of EZH1/2 in M-CSF/RANKL-induced OCP cells (unknown origin) assessed as reduction in H3K27me3 level at 2 uM cultured for 0, 1, 3, and 5 days with RANKL by Western blot analysis. The following applies: Homo sapiens, time 5.0 day.
Test [3] deals with Osteoclast. Nature of the test: Inhibition of EZH1/2 in M-CSF/RANKL-induced OCP cells (unknown origin) assessed as reduction in H3NT proteolysis at 2 uM cultured for 0, 1, 3, and 5 days with RANKL by Western blot analysis. As to conditions: Homo sapiens, time 5.0 day.
Test [4] deals with Matrix metalloproteinase-9 (Homo sapiens) (UniProt P14780). Nature of the test: Inhibition of MMP-9 in M-CSF/RANKL-induced OCP cells (unknown origin) assessed as reduction in accumulation of H3K27me1 in the CR region of Lif gene at 10 nM cultured for 3 days with RANKL by ChIPac-qPCR analysis. Type of test: cell-based. As to conditions: Osteoclast, time 3.0 day. In short, it runs like this: (§1)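 Cells were 3-day RANKL-induced OCP cultures (30 ng/ml M-CSF, 50 ng/ml RANKL) with inhibitor in the medium. Chromatin was fixed with […], acetylated with 20 mM acetic anhydride, and immunoprecipitated; crosslinks were reversed overnight at 65 °C. Occupancy was measured by qPCR at the Nfatc1 promoter, the Lif coding region and the Xpr1 promoter plus coding region. Data are given as mean ± SD.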
Sequence of Matrix metalloproteinase-9 (Homo sapiens) (P14780 whole entry): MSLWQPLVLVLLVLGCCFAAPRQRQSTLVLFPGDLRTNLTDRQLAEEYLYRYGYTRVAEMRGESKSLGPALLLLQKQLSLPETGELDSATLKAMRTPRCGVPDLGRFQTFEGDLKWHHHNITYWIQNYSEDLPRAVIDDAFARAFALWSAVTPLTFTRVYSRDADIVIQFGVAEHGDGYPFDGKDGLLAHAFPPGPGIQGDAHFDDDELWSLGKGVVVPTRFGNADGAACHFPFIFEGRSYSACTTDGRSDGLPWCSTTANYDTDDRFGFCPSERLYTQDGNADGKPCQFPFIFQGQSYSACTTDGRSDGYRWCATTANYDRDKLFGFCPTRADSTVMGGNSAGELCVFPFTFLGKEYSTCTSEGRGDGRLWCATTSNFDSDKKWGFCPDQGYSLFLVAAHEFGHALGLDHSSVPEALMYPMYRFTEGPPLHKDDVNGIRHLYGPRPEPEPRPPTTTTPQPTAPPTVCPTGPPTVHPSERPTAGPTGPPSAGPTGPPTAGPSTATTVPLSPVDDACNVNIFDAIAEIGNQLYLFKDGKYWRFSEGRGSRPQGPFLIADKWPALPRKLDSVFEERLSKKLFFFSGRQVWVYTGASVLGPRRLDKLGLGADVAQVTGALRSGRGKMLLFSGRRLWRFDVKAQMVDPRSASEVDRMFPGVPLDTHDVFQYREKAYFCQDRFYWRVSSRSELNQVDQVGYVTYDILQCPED

The target is the same in test [5]. Description: Inhibition of MMP-9 in M-CSF/RANKL-induced OCP cells (unknown origin) assessed as reduction in accumulation of G9a in the CR region of Lif gene at 10 nM cultured for 3 days with RANKL by ChIPac-qPCR analysis. Type of test: cell-based. As to conditions: Osteoclast, time 3.0 day. (In general: In qPCR the cycle at which signal appears reflects the starting amount.)

Test [6] shares this target. Description: Inhibition of MMP-9 in M-CSF/RANKL-induced OCP cells (unknown origin) assessed as reduction in accumulation of H3K27me1 in the P region of Nfatc1 gene at 10 nM cultured for 3 days with RANKL by ChIPac-qPCR analysis. Type of test: cell-based. The following applies: Osteoclast, time 3.0 day. In short, it runs like this:
as §1

For test [7] the target is unchanged. Nature of the test: Inhibition of MMP-9 in M-CSF/RANKL-induced OCP cells (unknown origin) assessed as reduction in accumulation of G9a in the P and CR region of Xpr1 gene at 10 nM cultured for 3 days with RANKL by ChIPac-qPCR analysis. The following applies: Osteoclast, time 3.0 day. Type of test: cell-based.
For test [8] the target is unchanged. Nature of the test: Inhibition of MMP-9 in M-CSF/RANKL-induced OCP cells (unknown origin) assessed as reduction in Xpr1 mRNA expression at 10 nM co-treated with BIX01294 cultured for 3 days with RANKL by RT-qPCR analysis. In kind it is cell-based. The following applies: Osteoclast, time 3.0 day. Put shortly:
(§2)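 OCP cells were induced for 3 days with 30 ng/ml M-CSF and 50 ng/ml RANKL, with BIX01294 (1.5 µM) and/or MMP-9 inhibitor I (10 nM) added to the medium. Nfatc1, Lif and Xpr1 transcripts were quantified by RT-qPCR as fold change. Data are given as mean ± SD.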

Test [9] has the same target. Nature of the test: Inhibition of MMP-9 in M-CSF/RANKL-induced OCP cells (unknown origin) assessed as reduction in Nfatc1 mRNA expression at 10 nM cultured for 3 days with RANKL by RT-qPCR analysis. In kind it is cell-based. As to conditions: Osteoclast, time 3.0 day. Put shortly:
as §2

Test [10] shares this target. Nature of the test: Inhibition of MMP-9 in M-CSF/RANKL-induced OCP cells (unknown origin) assessed as reduction in accumulation of H3K27me1 in the P and CR region of Xpr1 gene at 10 nM cultured for 3 days with RANKL by ChIPac-qPCR analysis. Type of test: cell-based. The following applies: Osteoclast, time 3.0 day. Put shortly: as §1
Test [11] shares this target. Nature of the test: Inhibition of MMP-9 in M-CSF/RANKL-induced OCP cells (unknown origin) assessed as reduction in H3NT proteolysis at 10 nM cultured for 0, 1, 3, and 5 days with RANKL by Western blot analysis. In kind it is cell-based. The following applies: Osteoclast, time 5.0 day. In short, it runs like this: (§3)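 Osteoclast precursor cells cultured with 30 ng/ml M-CSF plus 50 ng/ml RANKL for 0, 1, 3 or 5 days, with BIX01294 (1.5 µM) and/or MMP-9 inhibitor I (10 nM) in the medium. Nuclei were isolated in HEPES pH 7.4 sucrose buffer with 0.2% Triton X-100, and chromatin was extracted in EDTA/EGTA buffer. Cleaved H3 was detected as a faster-migrating band on Western blot with H3 C-terminal antibody.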

For test [12] the target is unchanged. Description: Inhibition of MMP-9 in M-CSF/RANKL-induced OCP cells (unknown origin) assessed as reduction in Xpr1 mRNA expression at 10 nM cultured for 3 days with RANKL by RT-qPCR analysis. In kind it is cell-based. As to conditions: Osteoclast, time 3.0 day. Put shortly: as §2
Test [13] has the same target. Nature of the test: Inhibition of MMP-9 in M-CSF/RANKL-induced OCP cells (unknown origin) assessed as reduction in Lif mRNA expression at 10 nM cultured for 3 days with RANKL by RT-qPCR analysis. In kind it is cell-based. As to conditions: Osteoclast, time 3.0 day. In short, it runs like this:
as §2

Test [14] shares this target. Description: Inhibition of MMP-9 in M-CSF/RANKL-induced OCP cells (unknown origin) assessed as reduction in H3NT proteolysis at 10 nM co-treated with 1.5 uM BIX01294 cultured for 0, 1, 3, and 5 days with RANKL by Western blot analysis. The following applies: Osteoclast, time 5.0 day. Type of test: cell-based. Put shortly:
as §3

Test [15] has the same target. Description: Inhibition of MMP-9 in M-CSF/RANKL-induced OCP cells (unknown origin) assessed as reduction in Lif mRNA expression at 10 nM co-treated with BIX01294 cultured for 3 days with RANKL by RT-qPCR analysis. In kind it is cell-based. As to conditions: Osteoclast, time 3.0 day. Put shortly: as §2
Test [16] shares this target. Description: Inhibition of MMP-9 in M-CSF/RANKL-induced OCP cells (unknown origin) assessed as reduction in Nfatc1 mRNA expression at 10 nM co-treated with BIX01294 cultured for 3 days with RANKL by RT-qPCR analysis. In kind it is cell-based. As to conditions: Osteoclast, time 3.0 day. In short, it runs like this:
as §2

For test [17] the target is unchanged. Nature of the test: Inhibition of MMP-9 in M-CSF/RANKL-induced OCP cells (unknown origin) assessed as reduction in TRAP-positive cells at 10 nM co-treated with 1.5 uM BIX01294 cultured for 0, 1, 3, and 5 days with RANKL by light microscopic analysis. As to conditions: Osteoclast, time 5.0 day. In kind it is cell-based. In short, it runs like this:
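OCP cells were differentiated with 30 ng/ml M-CSF and 50 ng/ml RANKL, with media carrying BIX01294 (1.5 µM) and/or MMP-9 inhibitor I (10 nM). On days 0, 1, 3 and 5 cells were formaldehyde-fixed and stained for tartrate-resistant acid phosphatase with an acid phosphatase leukocyte kit. TRAP-positive cells with three or more nuclei were counted as osteoclasts under a light microscope.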

Test [18] shares this target. Description: Inhibition of MMP-9 in M-CSF/RANKL-induced OCP cells (unknown origin) assessed as reduction in accumulation of G9a in the P region of Nfatc1 gene at 10 nM cultured for 3 days with RANKL by ChIPac-qPCR analysis. Type of test: cell-based. As to conditions: Osteoclast, time 3.0 day.

Calls of active or inactive are those of the source. The rule behind the calls is not given here.

For the compound `CCCc1cc(C)[nH]c(=O)c1CNC(=O)c1cc(-c2ccc(N3CCN(C(C)C)CC3)nc2)cc2c1cnn2C(C)C`, the inhibition result with Osteoclast [1] and in the test on Osteoclast [2] was “Active” throughout. Also, the inhibition entry in the test with Osteoclast [3] was “inactive”.

As to `CCN(CC)Cc1cc(C)c(N(Cc2ccccc2)S(=O)(=O)c2ccc(OC)cc2)c(C(=O)NO)c1`, the inhibition entry in test [4], in [5], in test [6], in test [7], in test [10] and in test [18] was “inactive” in each case. The inhibition result in test [8], in [9], in test [11], in test [12], in test [13] and in [14] was “Active” in each case. In addition, the inhibition entry in [15], in test [16] and in test [17] was “Active” throughout.
